Measurements from ChEMBL document CHEMBL1125313, “Analogs of Ac-CCK-7 incorporating dipeptide mimics in place of Met28-Gly29” (J Med Chem, 1992).
One block for each compound: values may come before it. Starred links: 1 amine or outer side, 2 acyl side, 3 side chain; linkers in the order of their positions; H or OH if unused. Non-standard residues stand in square brackets, D forms with d. Residues, ends and D or L forms follow the SMILES beside them. Phe(4-SO3H) = N[C@@H](Cc1ccc(S(=O)(=O)O)cc1)C(=O)O; X3 = O=C(C[C@@H]1CCCC[C@@H]1N[*:1])[*:2]; X5 = O=C(C[C@H]1CCCC[C@@H]1N[*:1])[*:2]; X1 = Cc1c(N[*:1])cccc1C(=O)[*:2]; X4 = Cc1ccc(N[*:1])cc1C(=O)[*:2]; 3Abz = Nc1cccc(C(=O)O)c1; 4Abz = Nc1ccc(C(=O)O)cc1; CO = O=C([*:1])[*:2]; Ahx = NCCCCCC(=O)O; Ava = NCCCCC(=O)O; GABA = NCCCC(=O)O; βAla = NCCC(=O)O

How the values were obtained:
Rattus norvegicus [1] = assay: Dose which caused 50% inhibition of the control intake was determined by log-probit analysis after intraperitoneal administration; assay type: functional; conditions: ip
Procedure, shortened: (§1)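 Male Sprague-Dawley rats fed in one of two meal models, peptide ip. In "1-2-1" model, rats trained 4 days to eat ground chow 9–10 a.m. and 12–1 p.m., dosed 15 min before first meal, groups of 5–6. Or rats fasted 17 h overnight, given vehicle (100% DMSO) or peptide ip, 0.33 mL/kg, food weighed after 1 h, groups of 5–7. First-hour intake as % of control. ED50 from log-probit analysis; t-test versus controls.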

Rattus norvegicus [2] = assay: Compound was evaluated for its ability to suppress food intake in one of two meal-fed rats after intraperitoneal administration of 3 ug/kg; assay type: functional; procedure, shortened: as §1
[3] = target: T1, Gastrin/cholecystokinin type B receptor (Bos taurus, UniProt P79266); assay: Inhibition of [3H]propionyl-CCK-8 binding to Cholecystokinin type B receptor in bovine striatum; assay type: tissue-based
T1 sequence (P79266 whole entry): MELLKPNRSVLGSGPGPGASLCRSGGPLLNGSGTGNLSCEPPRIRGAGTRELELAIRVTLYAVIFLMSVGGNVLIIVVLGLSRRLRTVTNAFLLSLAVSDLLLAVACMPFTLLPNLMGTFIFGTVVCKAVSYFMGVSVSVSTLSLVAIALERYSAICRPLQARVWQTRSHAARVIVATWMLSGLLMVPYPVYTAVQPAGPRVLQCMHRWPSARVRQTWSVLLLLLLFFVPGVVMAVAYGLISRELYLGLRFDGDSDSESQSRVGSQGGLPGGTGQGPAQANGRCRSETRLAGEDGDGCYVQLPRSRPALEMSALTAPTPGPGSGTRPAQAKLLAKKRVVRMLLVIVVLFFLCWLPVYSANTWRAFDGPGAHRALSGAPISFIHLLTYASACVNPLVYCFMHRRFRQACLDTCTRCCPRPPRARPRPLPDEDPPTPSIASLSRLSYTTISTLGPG
Procedure, shortened: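 Frozen bovine striatum homogenized at 0 °C in 10 mM HEPES, 130 mM NaCl, 5 mM MgCl2, pH 7.4. Pellet (48000g) resuspended in same buffer plus PMSF and bacitracin, ~0.26 mg protein per 2 mL. Incubated 30 min at 25 °C with 0.15 nM (final) [propionyl-3H]CCK-8. GF/B filtration, scintillation counting. Nonspecific binding with 1 μM CCK-8. IC50 by log-probit; actives confirmed in duplicate.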

Rattus norvegicus [4] = assay: Compound was evaluated for its ability to suppress food intake in one of two meal-fed rats after intraperitoneal administration of 32 ug/kg; assay type: functional; procedure, shortened: as §1
[5] = target: T2, Cholecystokinin receptor type A (Rattus norvegicus, UniProt P30551); assay: The compound was tested in vitro for inhibition of specific [3H]propionyl-CCK-8 binding to Cholecystokinin type A receptor in rat pancreatic membranes; assay type: cell membranes, Membrane
T2 sequence (P30551 whole entry): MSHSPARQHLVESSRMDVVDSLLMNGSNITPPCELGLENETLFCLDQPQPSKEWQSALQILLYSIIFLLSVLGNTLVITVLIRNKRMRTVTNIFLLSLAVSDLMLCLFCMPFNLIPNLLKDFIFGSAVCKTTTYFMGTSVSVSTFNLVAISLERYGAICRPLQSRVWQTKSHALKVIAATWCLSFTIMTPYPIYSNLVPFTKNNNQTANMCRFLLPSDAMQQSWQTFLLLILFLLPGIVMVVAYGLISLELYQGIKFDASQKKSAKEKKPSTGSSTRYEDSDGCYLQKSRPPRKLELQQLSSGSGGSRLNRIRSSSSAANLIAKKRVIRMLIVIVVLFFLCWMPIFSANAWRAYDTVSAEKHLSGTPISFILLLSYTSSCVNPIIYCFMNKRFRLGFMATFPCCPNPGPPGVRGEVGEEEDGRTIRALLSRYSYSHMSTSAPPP
Procedure, shortened: (§2)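 Fresh pancreas from fasted rats homogenized at 0 °C in 10 mM HEPES, 130 mM NaCl, 5 mM MgCl2, pH 7.4. Pellet (48000g) resuspended in same buffer plus PMSF and bacitracin, ~0.100 mg protein per 1 mL. Incubated 30 min at 25 °C with 0.15 nM (final) [propionyl-3H]CCK-8. Filtered on GF/B and counted. Nonspecific binding with 1 μM CCK-8. IC50 by log-probit; actives confirmed in duplicate.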

Rattus norvegicus [6] = assay: Compound was evaluated for its ability to suppress food intake in one of two meal-fed rats after intraperitoneal administration of 320 ug/kg; assay type: functional; procedure, shortened: as §1
Rattus norvegicus [7] = assay: Compound was evaluated for its ability to suppress food intake in one of two meal-fed rats after intraperitoneal administration of 1240 ug/kg; assay type: functional; procedure, shortened: as §1
[8] = target: T2, Cholecystokinin receptor type A; assay: The compound was tested in vitro for inhibition of specific [3H]propionyl-CCK-8 binding to cholecystokinin type A receptor in rat pancreatic membranes; assay type: cell membranes, Membrane; procedure, shortened: as §2
Rattus norvegicus [9] = assay: Compound was evaluated for its ability to suppress food intake in one of two meal-fed rats after intraperitoneal administration of 10 ug/kg; assay type: functional; procedure, shortened: as §1
[10] = Dose which caused 50% inhibition of the control intake was determined by log-probit analysis after intraperitoneal administration (CCK-8 receptor); conditions: Rattus norvegicus
Rattus norvegicus [11] = assay: Compound was evaluated for its ability to suppress food intake in one of two meal-fed rats after intraperitoneal administration of 14 ug/kg; assay type: functional; procedure, shortened: as §1
Rattus norvegicus [12] = assay: Compound was evaluated for its ability to suppress food intake in one of two meal-fed rats after intraperitoneal administration of […]; assay type: functional
Rattus norvegicus [13] = assay: Compound was evaluated for its ability to suppress food intake in one of two meal-fed rats after intraperitoneal administration of 20 ug/kg; assay type: functional; procedure, shortened: as §1
Rattus norvegicus [14] = assay: Compound was evaluated for its ability to suppress food intake in one of two meal-fed rats after intraperitoneal administration of 0.3 ug/kg; assay type: functional; procedure, shortened: as §1

SMILES: CSCC[C@H](NC(=O)[C@H](Cc1c[nH]c2ccccc12)NC(=O)c1cccc(NC(=O)[C@H](Cc2ccc(S(=O)(=O)O)cc2)NC(=O)O)c1)C(=O)N[C@@H](CC(=O)O)C(=O)N[C@@H](Cc1ccccc1)C(N)=O ({CO}-[Phe(4-SO3H)][3Abz]WMDF-NH2)
ED50 (Rattus norvegicus [1]): 3 µmol/kg
Control (Rattus norvegicus [2]): 52%
IC50 [3]: 0.48 nM
Control (Rattus norvegicus [4]): 14%
IC50 [5]: 2.1 nM
Control (Rattus norvegicus [6]): 4%

SMILES: CSCC[C@H](NC(=O)[C@H](Cc1c[nH]c2ccccc12)NC(=O)c1ccc(NC(=O)[C@H](Cc2ccc(S(=O)(=O)O)cc2)NC(=O)O)cc1)C(=O)N[C@@H](CC(=O)O)C(=O)N[C@@H](Cc1ccccc1)C(N)=O ({CO}-[Phe(4-SO3H)][4Abz]WMDF-NH2)
ED50 (Rattus norvegicus [1]): > 1240 µmol/kg
IC50 [3]: 0.085 nM
IC50 [5]: 1600 nM
Control (Rattus norvegicus [7]): 75%

SMILES: CSCC[C@H](NC(=O)[C@H](Cc1c[nH]c2ccccc12)NC(=O)CCCCCNC(=O)[C@H](Cc1ccc(S(=O)(=O)O)cc1)NC(=O)O)C(=O)N[C@@H](CC(=O)O)C(=O)N[C@@H](Cc1ccccc1)C(N)=O ({CO}-[Phe(4-SO3H)][Ahx]WMDF-NH2)
IC50 [3]: 13 nM
Control (Rattus norvegicus [6]): 80%
IC50 [8]: 360 nM

SMILES: CSCC[C@H](NC(=O)[C@H](Cc1ccc(S(=O)(=O)O)cc1)NC(=O)O)C(=O)NCC(=O)N[C@@H](Cc1c[nH]c2ccccc12)C(=O)N[C@@H](CCSC)C(=O)N[C@@H](CC(=O)O)C(=O)N[C@@H](Cc1ccccc1)C(N)=O ({CO}-[Phe(4-SO3H)]MGWMDF-NH2)
Control (Rattus norvegicus [2]): 81%
IC50 [3]: 4.4 nM
Control (Rattus norvegicus [9]): 36%
Control (Rattus norvegicus [4]): 6%
ED50 [10]: 7 µmol/kg
IC50 [8]: 0.6 nM

SMILES: CSCC[C@H](NC(=O)[C@H](Cc1c[nH]c2ccccc12)NC(=O)c1cccc(NC(=O)[C@H](Cc2ccc(S(=O)(=O)O)cc2)NC(=O)O)c1C)C(=O)N[C@@H](CC(=O)O)C(=O)N[C@@H](Cc1ccccc1)C(N)=O ({CO}-[Phe(4-SO3H)][X1]WMDF-NH2)
ED50 (Rattus norvegicus [1]): 24 µmol/kg
IC50 [3]: 0.91 nM
Control (Rattus norvegicus [4]): 44%
Control (Rattus norvegicus [11]): 58%
Control (Rattus norvegicus [12]): 104%
IC50 [5]: 2.7 nM
Control (Rattus norvegicus [6]): 5.9%

SMILES: CSCC[C@H](NC(=O)[C@H](Cc1c[nH]c2ccccc12)NC(=O)c1cc(NC(=O)[C@H](Cc2ccc(S(=O)(=O)O)cc2)NC(=O)O)ccc1C)C(=O)N[C@@H](CC(=O)O)C(=O)N[C@@H](Cc1ccccc1)C(N)=O ({CO}-[Phe(4-SO3H)][X4]WMDF-NH2)
ED50 (Rattus norvegicus [1]): > 320 µmol/kg
IC50 [3]: 5 nM
IC50 [5]: 73 nM
Control (Rattus norvegicus [6]): 95%

Continued, in another order:

IC50 [3]: 3.4 nM
IC50 [5]: 161 nM
SMILES: CSCC[C@H](NC(=O)[C@H](Cc1c[nH]c2ccccc12)NC(=O)C[C@@H]1CCCC[C@@H]1NC(=O)[C@H](Cc1ccc(S(=O)(=O)O)cc1)NC(=O)O)C(=O)N[C@@H](CC(=O)O)C(=O)N[C@@H](Cc1ccccc1)C(N)=O ({CO}-[Phe(4-SO3H)][X3]WMDF-NH2)
ED50 (Rattus norvegicus [1]): > 320 µmol/kg
Control (Rattus norvegicus [6]): 80%

IC50 [3]: 3600 nM
IC50 [8]: 10000 nM
SMILES: CSCC[C@H](NC(=O)[C@H](Cc1c[nH]c2ccccc12)NC(=O)CCNC(=O)[C@H](Cc1ccc(S(=O)(=O)O)cc1)NC(=O)O)C(=O)N[C@@H](CC(=O)O)C(=O)N[C@@H](Cc1ccccc1)C(N)=O ({CO}-[Phe(4-SO3H)][βAla]WMDF-NH2)
Control (Rattus norvegicus [4]): 108%

IC50 [5]: 165 nM
SMILES: CSCC[C@H](NC(=O)[C@H](Cc1c[nH]c2ccccc12)NC(=O)C[C@H]1CCCC[C@@H]1NC(=O)[C@H](Cc1ccc(S(=O)(=O)O)cc1)NC(=O)O)C(=O)N[C@@H](CC(=O)O)C(=O)N[C@@H](Cc1ccccc1)C(N)=O ({CO}-[Phe(4-SO3H)][X5]WMDF-NH2)
ED50 (Rattus norvegicus [1]): > 320 µmol/kg
Control (Rattus norvegicus [6]): 90%

IC50 [3]: 9 nM
IC50 [8]: 22 nM
SMILES: CSCC[C@H](NC(=O)[C@H](Cc1c[nH]c2ccccc12)NC(=O)CCCCNC(=O)[C@H](Cc1ccc(S(=O)(=O)O)cc1)NC(=O)O)C(=O)N[C@@H](CC(=O)O)C(=O)N[C@@H](Cc1ccccc1)C(N)=O ({CO}-[Phe(4-SO3H)][Ava]WMDF-NH2)
Control (Rattus norvegicus [2]): 102%
Control (Rattus norvegicus [4]): 54%
Control (Rattus norvegicus [6]): 9%

IC50 [3]: 1.8 nM
ED50 [10]: 4.7 µmol/kg
IC50 [8]: 4.9 nM
SMILES: CSCC[C@H](NC(=O)[C@H](Cc1c[nH]c2ccccc12)NC(=O)CCCNC(=O)[C@H](Cc1ccc(S(=O)(=O)O)cc1)NC(=O)O)C(=O)N[C@@H](CC(=O)O)C(=O)N[C@@H](Cc1ccccc1)C(N)=O ({CO}-[Phe(4-SO3H)][GABA]WMDF-NH2)
Control (Rattus norvegicus [13]): 6%
Control (Rattus norvegicus [2]): 69%
Control (Rattus norvegicus [4]): 11%
Control (Rattus norvegicus [14]): 104%
Control (Rattus norvegicus [6]): 1%

IC50 [3]: 1300 nM
IC50 [8]: 1200 nM
SMILES: CSCC[C@H](NC(=O)[C@H](Cc1c[nH]c2ccccc12)NC(=O)CNC(=O)[C@H](Cc1ccc(S(=O)(=O)O)cc1)NC(=O)O)C(=O)N[C@@H](CC(=O)O)C(=O)N[C@@H](Cc1ccccc1)C(N)=O ({CO}-[Phe(4-SO3H)]GWMDF-NH2)
Control (Rattus norvegicus [4]): 69%
